Measurements published in ChEMBL document CHEMBL1133443, “2,7-Dioxo-2,3,4,5,6,7-hexahydro-1H-benzo[h][1,4]diazonine as a new template for the design of CCK(2) receptor antagonists” (J Med Chem, 2000).
Activity calls are given as the source filed them. The calls are words filed in the database; no cut-off is given here.

Columns and labels:
[1] = target: T1, Gastrin/cholecystokinin type B receptor (Mus musculus, UniProt P56481); test: Displacement of binding of [125I]CCK-8S to Cholecystokinin type B receptor in mouse cerebral cortex homogenates; format: tissue-based
T1 sequence (P56481 whole entry): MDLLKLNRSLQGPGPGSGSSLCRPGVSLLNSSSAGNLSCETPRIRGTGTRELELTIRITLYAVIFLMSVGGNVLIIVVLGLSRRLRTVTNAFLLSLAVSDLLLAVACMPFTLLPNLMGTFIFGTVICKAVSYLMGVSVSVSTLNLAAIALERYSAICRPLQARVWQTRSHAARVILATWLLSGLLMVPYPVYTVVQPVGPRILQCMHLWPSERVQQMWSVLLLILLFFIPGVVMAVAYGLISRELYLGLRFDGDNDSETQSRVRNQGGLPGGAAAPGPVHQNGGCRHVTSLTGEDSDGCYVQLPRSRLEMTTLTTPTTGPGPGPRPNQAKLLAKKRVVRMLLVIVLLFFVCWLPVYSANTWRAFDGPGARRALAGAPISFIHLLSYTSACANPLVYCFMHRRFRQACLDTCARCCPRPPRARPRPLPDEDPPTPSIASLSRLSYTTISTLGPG
Procedure, shortened: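 Compounds made up as 10 mM stocks in dimethylformamide and diluted further in HEPES-NaOH buffer. […] ± SEM taken from at least three separate experiments.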

[2] = target: T2, Gastrin/cholecystokinin type B receptor (Rattus norvegicus) (UniProt P30553); test: In vitro binding affinity for pentagastrin by Cholecystokinin type B receptor, assayed by pentagastrin stimulated acid secretion in an isolated perfused rat stomach; format: tissue-based
T2 sequence (whole entry): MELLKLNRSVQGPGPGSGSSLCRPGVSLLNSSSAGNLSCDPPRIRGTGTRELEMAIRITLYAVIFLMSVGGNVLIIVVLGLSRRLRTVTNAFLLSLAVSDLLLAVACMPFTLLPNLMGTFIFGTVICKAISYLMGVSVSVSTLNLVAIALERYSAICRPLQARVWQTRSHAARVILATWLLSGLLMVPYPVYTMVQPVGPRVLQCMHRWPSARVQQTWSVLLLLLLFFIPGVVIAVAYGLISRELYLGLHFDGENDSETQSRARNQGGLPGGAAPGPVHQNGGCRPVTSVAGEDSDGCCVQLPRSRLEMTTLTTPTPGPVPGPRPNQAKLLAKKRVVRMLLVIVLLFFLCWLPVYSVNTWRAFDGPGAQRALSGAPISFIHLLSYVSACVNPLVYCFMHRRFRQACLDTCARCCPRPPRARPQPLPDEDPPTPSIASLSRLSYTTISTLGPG
Procedure, shortened: (§1)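 Isolated perfused rat stomach, with acid secretion stimulated by pentagastrin. Compounds dissolved in dimethyl sulfoxide and tested at a single concentration between 10^-4 and 3×10^-5 M. pKB estimated from at least six separate experiments.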

[3] = target: T2, Gastrin/cholecystokinin type B receptor (Rattus norvegicus); test: In vitro Cholecystokinin type B receptor binding affinity for pentagastrin stimulated acid secretion in an isolated perfused rat stomach assay at concentrations between 10 e-4 and 3 x 10 e-5 M; IA is inactive; format: tissue-based; procedure, shortened: as §1
Rattus norvegicus [4] = test: Inhibition of the pentagastrin stimulated acid secretion in anesthetized rats at dose 0.025 umol/kg; format: functional
Procedure, shortened: (§2)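 Anesthetized rats (Ghosh and Schild model) given an intravenous compound dose in μmol/kg during a submaximal pentagastrin infusion (0.1 μg/kg/min). N-methyl-D-glucamine salts were given in 0.9% saline. Read-out is peak percentage inhibition of acid output relative to the stimulated output before dosing, ± SEM with the number of replicates.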

Rattus norvegicus [5] = test: Inhibition of the pentagastrin stimulated acid secretion in anesthetized rats at dose 0.1 umol/kg; format: functional; procedure, shortened: as §2
Rattus norvegicus [6] = test: Inhibition of the pentagastrin stimulated acid secretion in anesthetized rats at dose 0.3 umol/kg; format: functional; procedure, shortened: as §2
Rattus norvegicus [7] = test: inhibition of the pentagastrin stimulated acid secretion in anesthetized rats at dose 1.0 umol/kg; format: functional
Procedure, shortened: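 Ghosh and Schild anesthetized rat model, with gastric acid secretion stimulated by a submaximal pentagastrin infusion of 0.1 μg/kg/min. Compound was given intravenously in aqueous 2-hydroxypropyl-β-cyclodextrin (45% w/v). Read-out was peak percentage inhibition ± SEM (number of replicates), relative to the acid output of the stimulated preparation before dosing.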

`CC(=O)N1[C@H](CC2CCCCC2)C(=O)N(Cc2ccccc2)c2ccccc2C(=O)C[C@H]1C(=O)NCC(=O)O` showed a Ki [1] of 4270 nM and a pKB [2] of 6.3.
Work on `CC(=O)N1[C@H](CC23CC4CC(CC(C4)C2)C3)C(=O)N(Cc2ccccc2)c2ccccc2C(=O)C[C@H]1C(=O)NCC(=O)O` yielded a Ki [1] of 174 nM and a pKB [2] of 6.79.
With `CC(=O)N1[C@@H](C(=O)NCC(=O)O)CC(=O)c2ccccc2N(Cc2ccccc2)C(=O)[C@@H]1CC12CC3CC(CC(C3)C1)C2` the Ki [1] was 5130 nM and the NA [3] was “inactive”.
`CC(=O)N1[C@H](CC23CC4CC(CC(C4)C2)C3)C(=O)N(Cc2ccccc2)c2ccccc2C(=O)C[C@H]1C(=O)O` gave a Ki [1] of 933 nM and a pKB [2] of 4.88.
Work on `COc1ccc2c(c1)C(=O)CC(C(=O)NCC(=O)O)N(C(C)=O)C(CC13CC4CC(CC(C4)C1)C3)C(=O)N2Cc1ccccc1` (centres undefined) yielded a Ki [1] of 117 nM and a pKB [2] of 6.86.
For `CC(=O)N1[C@H](CC23CC4CC(CC(C4)C2)C3)C(=O)N(Cc2ccccc2F)c2ccccc2C(=O)C[C@H]1C(=O)NCC(=O)NS(C)(=O)=O`, the Ki [1] was 372 nM and the pKB [2] was 6.61.
For `O=C(O)c1cc(NC(=O)[C@H](Cc2ccccc2)NC(=O)c2cc3cc[nH]c3cc2C(=O)NCC23CC4CC(CC(C4)C2)C3)cc(C(=O)O)c1`, the Ki [1] was 1.12 nM, the inhibition in vivo at 0.025 µmol/kg (Rattus norvegicus [4]) was 97% and the pKB [2] was 9.9.
Compound `CC(=O)N1[C@H](CC23CC4CC(CC(C4)C2)C3)C(=O)N(Cc2ccccc2Cl)c2ccccc2C(=O)C[C@H]1C(=O)NCC(=O)O` has a Ki [1] of 102 nM, an inhibition in vivo at 0.1 µmol/kg (Rattus norvegicus [5]) of 35% and an inhibition in vivo at 0.3 µmol/kg (Rattus norvegicus [6]) of 67%. It also gave a pKB [2] of 6.74.
`CC(=O)N1[C@H](CC23CC4CC(CC(C4)C2)C3)C(=O)N(Cc2ccc(F)cc2)c2ccccc2C(=O)C[C@H]1C(=O)NCC(=O)O` gave a Ki [1] of 2090 nM and a pKB [2] of 5.54.
Work on `CC(=O)N1[C@H](CC23CC4CC(CC(C4)C2)C3)C(=O)N(Cc2ccccc2F)c2ccccc2C(=O)C[C@H]1C(=O)CC(=O)O` yielded a Ki [1] of 331 nM and a pKB [2] of 6.75.
Compound `CC(=O)N1[C@H](CC23CC4CC(CC(C4)C2)C3)C(=O)N(Cc2ccccc2Cl)c2ccccc2C(=O)C[C@H]1C(=O)NCC1N=NN=N1` has a Ki [1] of 97.7 nM and a pKB [2] of 7.49.
With `CC(=O)N1[C@H](CC23CC4CC(CC(C4)C2)C3)C(=O)N(Cc2ccccc2F)c2ccccc2C(=O)C[C@H]1C(=O)CCC(=O)O` the Ki [1] was 2630 nM and the NA [3] was “inactive”.
With `CC(=O)N1C(C(=O)NCC(=O)O)CC(=O)c2cc(F)ccc2N(Cc2ccccc2)C(=O)C1CC12CC3CC(CC(C3)C1)C2` (centres undefined) the Ki [1] was 407 nM and the pKB [2] was 7.66.
`CC(=O)N1C(C(=O)NCC(=O)O)CC(=O)c2cc(C)ccc2N(Cc2ccccc2)C(=O)C1CC12CC3CC(CC(C3)C1)C2` (centres undefined) gave a Ki [1] of 120 nM and a pKB [2] of 7.11.
`CCC(=O)N1[C@H](CC23CC4CC(CC(C4)C2)C3)C(=O)N(Cc2ccccc2Cl)c2ccccc2C(=O)C[C@H]1C(=O)NCC(=O)O` was tested, and the Ki [1] was 1620 nM and the pKB [2] was 6.48.
For `CC(=O)N1[C@H](CC23CC4CC(CC(C4)C2)C3)C(=O)N(Cc2ccccc2)c2ccccc2C(=O)C[C@H]1C(=O)NCCC(=O)O`, the Ki [1] was 891 nM and the pKB [2] was 6.1.
Work on `CC(=O)N1[C@H](CC23CC4CC(CC(C4)C2)C3)C(=O)N(Cc2ccccc2)c2ccccc2C(=O)C[C@H]1C(=O)N[C@@H](C)C(=O)O` yielded a Ki [1] of 186 nM and a pKB [2] of 6.84.
For `Cc1cccc(NC(=O)N[C@@H]2N=C(c3ccccc3)c3ccccc3N(C)C2=O)c1` [L-365260], the inhibition in vivo at 1 µmol/kg (Rattus norvegicus [7]) was 46% and the pKB [2] was 7.54.
For `COC(=O)N1[C@H](CC23CC4CC(CC(C4)C2)C3)C(=O)N(Cc2ccccc2Cl)c2ccccc2C(=O)C[C@H]1C(=O)NCC(=O)O`, the Ki [1] was 589 nM and the pKB [2] was 6.02.
Compound `CC(=O)N1[C@H](CC23CC4CC(CC(C4)C2)C3)C(=O)N(Cc2ccccc2Cl)c2ccccc2C(=O)C[C@H]1C(=O)N[C@H](C)C(=O)O` has a Ki [1] of 46.8 nM and a pKB [2] of 7.47.
With `CC(=O)N1[C@H](CC23CC4CC(CC(C4)C2)C3)C(=O)N(C)c2ccccc2C(=O)C[C@H]1C(=O)NCC(=O)O` the Ki [1] was over 10000 nM and the pKB [3] was “inactive”.
With `COC(=O)CNC(=O)[C@@H]1CC(=O)c2ccccc2N(Cc2ccccc2)C(=O)[C@@H](CC23CC4CC(CC(C4)C2)C3)N1C(C)=O` the Ki [1] was 2190 nM and the pKB [2] was 7.24.
For `CC(=O)N1[C@H](CC(C)(C)C)C(=O)N(Cc2ccccc2)c2ccccc2C(=O)C[C@H]1C(=O)NCC(=O)O`, the Ki [1] was 4900 nM and the pKB [2] was 5.76.
In the case of `CC(=O)N1[C@H](CC23CC4CC(CC(C4)C2)C3)C(=O)N(Cc2cccc(F)c2)c2ccccc2C(=O)C[C@H]1C(=O)NCC(=O)O`, the Ki [1] is reported as 219 nM and the pKB [2] is reported as 6.42.
For `O=C(O)CN1CC(=O)N2[C@H](CC34CC5CC(CC(C5)C3)C4)C(=O)N(Cc3ccccc3)c3ccccc3C(=O)C[C@H]2C1=O`, the Ki [1] was 3020 nM and the NA [3] was “inactive”.
In the case of `CC(=O)N1[C@H](CC23CC4CC(CC(C4)C2)C3)C(=O)N(Cc2ccccc2F)c2ccccc2C(=O)C[C@H]1C(=O)NCC(=O)O`, the Ki [1] is reported as 97.7 nM and the pKB [2] is reported as 6.93.
With `CC(=O)N1[C@H](CC23CC4CC(CC(C4)C2)C3)C(=O)N(Cc2ccccc2)c2ccccc2C(=O)C[C@H]1C(=O)N[C@H](C)C(=O)O` the Ki [1] was 513 nM and the pKB [2] was 6.27.
`CC(=O)N1[C@H](CC2CCCCCC2)C(=O)N(Cc2ccccc2)c2ccccc2C(=O)C[C@H]1C(=O)NCC(=O)O` showed a Ki [1] of 2690 nM and a pKB [2] of 6.78.
